High-throughput results (PubChem BioAssay)
V1R ag counter – V1a receptor agonism, counter-screen for OXTR agonists; CHO-V1R cells, Fluo-8 calcium fluorescence, agonist mode; 0% DMSO, 100% 3 nM vasopressin; activation, % at 3 µM; 0.25% of 320,000 active; AID 2797;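 active = activation above the mean activation of all tested compounds plus 3 SD, per screening run, cut at about 20% in these data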;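 note: signal is peak over basal fluorescence ratio across a 100 second FLIPR read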
TAAR1 ag – human TAAR1 agonism; Q96RJ0; CHO RD-HGA16 TAAR1, Fluo-8 calcium fluorescence; vehicle wells 0%, saturating PEA agonist 100%; activation, % at 3 µM; 0.99% of 360,000 active; AID 624467;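 active = activation above the mean activation of all test compounds in the run plus 3 SD, cut at about 38% in these data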
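Test system: RD-HGA16 (CHO) cells co-expressing Gα16 and hTAAR1; dosing: one-point dosing at 3 µM (nominal); timing: 17-24 h seeding, 75 min 37 °C dye, 30 min RT; signal: kinetic Fluo-8 calcium fluorescence; read-out basis: % activation relative to PEA EC100 response; controls: DMSO and PEA EC100; replicates: n 1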
TAAR1 antagonist – antagonists of human TAAR1; Q96RJ0; CHO RD-HGA16 TAAR1, Fluo-8 calcium fluorescence, antagonist; inhibition, % at 3 µM; 1.5% of 360,000 active;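 active = inhibition above a per-plate cutoff, the mean inhibition of test compounds on that plate plus 3 SD, cut at about 49% in these data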
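System: RD-HGA16 CHO cells with stable hTAAR1 and Gα16 | Probe or stimulus: EC80 β-phenethylamine stimulus | Dosing: 3 µM, single point | Times: Dye loading 75 min at 37 °C, then 30 min room temperature | Measured by: Fluo-8 calcium-sensitive fluorescence | Read-out basis: % inhibition of agonist calcium response | Replicates: n of 1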
OXTR agonist – human OXTR agonism. AID 2435. 0.32% of 320,000 active. activation, % at 3 µM. P30559. CHO-OTR cells, Fluo-8 calcium fluorescence; normalized: DMSO 0%, oxytocin 100%;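 active = activation above the mean of all tested compounds plus 3 SD, cutoff set per screening run, cut at about 20% in these data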;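 note: peak over basal fluorescence ratio from a 100 s FLIPR kinetic read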
Target sequence (P30559 whole entry, looked up): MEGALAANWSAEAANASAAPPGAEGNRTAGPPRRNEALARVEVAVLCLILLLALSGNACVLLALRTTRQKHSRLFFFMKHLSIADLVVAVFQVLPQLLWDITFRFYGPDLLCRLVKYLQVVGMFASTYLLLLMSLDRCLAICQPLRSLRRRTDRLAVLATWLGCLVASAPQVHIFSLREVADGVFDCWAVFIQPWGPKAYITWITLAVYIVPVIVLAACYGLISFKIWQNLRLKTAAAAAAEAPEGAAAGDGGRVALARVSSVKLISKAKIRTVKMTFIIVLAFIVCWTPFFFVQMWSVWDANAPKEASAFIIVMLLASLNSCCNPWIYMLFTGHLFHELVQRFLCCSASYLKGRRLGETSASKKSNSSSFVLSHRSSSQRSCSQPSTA
OXTR potentiator – potentiates the human oxytocin receptor response; 0.061% of 320,000 active; CHO-OTR cells, Fluo-8 calcium fluorescence, potentiator mode; 0% = oxytocin EC15, 100% = EC100; P30559; AID 2445; activation, % at 3 µM;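 active = activation above that plate's cutoff, the mean activation of tested compounds plus 3 SD, cut at about 6.6% in these data, passing the limit was not always enough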
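Assay system: CHO cell line stably expressing human OTR | Also added: Oxytocin at about EC15, sub-maximal agonist stimulus | Times: Compound 6 min at room temperature before oxytocin, 100 s read | Measured by: Fluo-8 intracellular calcium fluorescence, ex 470-495, em 515-575 nm | Controls: EC15 oxytocin alone as 0%, 75 nM oxytocin as 100%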
A number is an active result; n = inactive; x = no result shown. In the library only some 2.3% were active in any assay of this set; here they are far more common.

SMILES	V1R ag counter	TAAR1 ag	TAAR1 antagonist	OXTR agonist	OXTR potentiator
Cc1ccccc1OCCC(=O)OCC(=O)Nc1ccc(C)c(S(=O)(=O)N2CCCCC2)c1	x	n	n	x	x
O=C(NCCCN1CCCC1)c1ccc2c(c1)N(Cc1ccccc1)CCS2	n	n	n	n	n
COc1cc(/C=C(\C#N)c2nc3ccccc3[nH]2)cc(OC)c1O	29	n	n	28	n
O=C(CNC(=O)c1[nH]cnc1C(=O)N[C@@H](Cc1ccccc1)C(=O)OCc1ccccc1)OCc1ccccc1	n	n	63.9	n	n
COc1cc(/C=C(\C#N)C(=O)c2c[nH]c3ccccc23)cc(OC)c1O	n	41	n	n	n
O=C(Nc1ccc(-n2cccc2)cc1)C1CC1	n	n	n	n	n
CCN(CC)C(=O)CSc1nc2ccc(NC(=O)CSc3nnc(COc4ccccc4C)n3C)cc2s1	n	n	56	n	n
COc1ccnc(Oc2cccc(C(F)(F)F)c2)c1C(=O)N/C=N/OCc1ccccc1F	n	n	54	n	n
O=[N+]([O-])c1cc2c(c(CSc3nnc(Nc4ccccc4)s3)c1)OCOC2	n	n	53.1	n	n
Cc1cccnc1CNC(=O)C1CCC(=O)N(CCc2cccc(F)c2)C1 (stereo not drawn)	n	n	n	n	n
O=C(/C=C/c1cccs1)c1ccc(NC(=O)c2cccc(Br)c2)cc1	n	n	55	n	n
CC(=O)NCCc1nc2ccccc2n1CCOc1ccccc1	n	39.1	n	n	n
Clc1ccc(Cn2ncc3c(N4CCCCC4)ncnc32)c(Cl)c1	n	n	78	n	n
CCN=C(NCC)SC1CC(=O)N(c2ccccc2)C1=O (stereo not drawn)	n	n	50.7	n	n
c1ccc(CNc2ccccn2)cc1	n	n	n	n	n
CC(C)CCN1C(=O)c2ccccc2C1c1nnnn1Cc1ccccc1 (stereo not drawn)	x	n	n	x	x
CC(C)(C)[C@@H]1COC(=O)[C@H](Cc2ccc(F)cc2)CC/C=C\C[C@@H](CC(=O)N(CCO)Cc2ccccc2)C(=O)N1	n	n	n	n	n
COc1cc(CNCCO)cc(Br)c1OCc1ccccc1Cl	n	n	n	n	n
COC(=O)[C@@]1(Sc2ccc(C)cc2)CC(=O)N(c2ccc(Cl)cc2)[C@@H]1c1ccccc1	x	n	n	x	x
CCOC(=O)c1c(C)[nH]c(C)c1C(=O)CSc1nc2ccccc2n1CC	n	n	49.1	n	n
CCc1nc2ccccc2c(C(=O)OCC(=O)C(C)(C)C)c1C	n	n	n	n	n
CC(=O)Nc1cccc(C(=O)N/N=C/c2ccccc2F)c1	n	n	n	n	n
C[C@H](CO)NC(=O)c1[nH]cnc1C(=O)Nc1ccc(CNC(=O)OC(C)(C)C)cc1	x	n	n	x	x
O=C(Nc1ccc(C(O)(C(F)(F)F)C(F)(F)F)cc1)c1ccc(Cl)c([N+](=O)[O-])c1	n	n	57.1	n	n
O=C(COC(=O)/C=C/c1ccco1)NCCc1ccccc1	n	39	n	n	n
SMILES	V1R ag counter	TAAR1 ag	TAAR1 antagonist	OXTR agonist	OXTR potentiator
O=C(N/N=C/c1cccc(Oc2ccccc2)c1)c1cccc(Br)c1	n	n	57	n	n
CCCCNC(=O)C1(C)CCN1Cc1ccc(C#N)cc1 (stereo not drawn)	x	n	n	x	x
O=C(NCCc1ccccc1)c1cccc(NC(=O)C2CC2)c1	x	n	n	x	x
O=C(CCN1C(=O)/C(=C/c2cccs2)SC1=S)Nc1ccccn1	n	n	50	n	n
O=C(Cc1ccsc1)NNC(=O)c1cccc(Cl)c1	n	n	n	n	n
O=C(N/N=C/c1cccnc1)c1ccc(NC(=O)C(c2ccccc2)c2ccccc2)cc1	n	n	57	n	n
Cc1ccccc1-c1nnn(Cc2cccc(S(=O)(=O)N3CCOCC3)c2)n1	n	n	60	n	n
COc1cc(/C=C2/S/C(=N/S(=O)(=O)c3ccccc3)NC2=O)c([N+](=O)[O-])cc1OC	n	n	n	n	n
O=C1N[C@@H](Cc2ccccc2)COC(=O)[C@H](Cc2ccc(F)cc2)C/C=C\C[C@@H]1CC(=O)N(CCO)Cc1ccccc1	n	n	n	n	n
COc1cccc(CC(NC(C)=O)C(=O)NC2CCN(S(=O)(=O)c3ccc(C)cc3)CC2)c1OC (stereo not drawn)	n	n	n	n	n
COc1cccc(-n2cnc3sc(C)cc3c2=O)c1	n	n	n	n	n
